Measured values taken from ChEMBL document CHEMBL2146441, “2,6-Disubstituted imidazo[2,1-b][1,3,4]thiadiazoles: search for anticancer agents” (2012).

Tests used:
Assay type in all cases: functional
CCRF-CEM = assay: Cytotoxicity against human CCRF-CEM cells assessed as cell growth at 10^-8 M after 48 hrs by SRB assay; conditions: read-out: Activity
Outline: (§1)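 NCI-60 screen: lines kept in RPMI 1640 with 5% FBS, seeded at 5000–40,000 cells/well by doubling time, preincubated 24 h at 37 °C in 5% CO2. Time-zero plates TCA-fixed at drug addition. DMSO stocks diluted in medium, 48 h exposure. Fixation in cold TCA (final 10% adherent, 16% suspension), 0.4% SRB stain, solubilised in 10 mM Tris base, A515. Percent growth computed against control and time-zero.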

UO-31 = assay: Growth inhibition of human UO31 cells after 48 hrs by SRB assay; conditions: UO-31, 48 h
Outline: (§2)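 Adherent NCI-60 lines grown in RPMI 1640 with 5% FBS, seeded at 5000–40,000 cells/well, and preincubated 24 h at 37 °C, 5% CO2. Compound, stocked in DMSO, given either once at 10^-5 M or at five 10-fold dilutions for 48 h. Cells fixed with cold TCA (final 10%), stained with 0.4% SRB, and read at 515 nm. GI50 taken as 50% reduction in net protein increase versus time-zero and control plates.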

SN12C [1] = assay: Cytotoxicity against human SN12C cells assessed as cell growth at 10^-5 M after 48 hrs by SRB assay; conditions: read-out: Activity
M14 = assay: Growth inhibition of human M14 cells after 48 hrs by SRB assay; conditions: M14, 48 h; outline: as §2
SN12C [2] = assay: Cytotoxicity against human SN12C cells assessed as cell growth at 10^-8 M after 48 hrs by SRB assay; conditions: read-out: Activity
A498 = assay: Cytotoxicity against human A498 cells assessed as cell growth at 10^-5 M after 48 hrs by SRB assay; conditions: A498, 48 h, read-out: Activity; outline: as §1
KM12 = assay: Growth inhibition of human KM12 cells after 48 hrs by SRB assay; conditions: KM12, 48 h; outline: as §2
[3] = Cytotoxicity against human Hs 578T cells assessed as cell growth at 10^-4 M after 48 hrs by SRB assay; conditions: read-out: Activity
Outline: (§3)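 NCI-60 five-dose screen. Cells were grown in RPMI 1640 with 5% FBS and seeded at 5000–40,000 cells/well according to doubling time. They were pre-incubated 24 h at 37 °C in 5% CO₂, and time-zero (Tz) plates were TCA-fixed at drug addition. Five 10-fold dilutions of DMSO stock were applied for 48 h. Read-out was SRB staining, 515 nm absorbance, with percent growth calculated versus Tz and untreated control.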

EKVX = assay: Cytotoxicity against human EKVX cells assessed as cell growth at 10^-6 M after 48 hrs by SRB assay; conditions: read-out: Activity; outline: as §1
SNB-19 = assay: Cytotoxicity against human SNB19 cells assessed as cell growth at 10^-6 M after 48 hrs by SRB assay; conditions: SNB-19, 48 h, read-out: Activity
PC-3 = assay: Cytotoxicity against human PC3 cells assessed as cell growth at 10^-6 M after 48 hrs by SRB assay; conditions: PC-3, 48 h, read-out: Activity
NCI-H522 = assay: Cytotoxicity against human NCI-H522 cells assessed as cell growth at 10^-4 M after 48 hrs by SRB assay; conditions: NCI-H522, 48 h, read-out: Activity
OVCAR-8 = assay: Cytotoxicity against human OVCAR8 cells assessed as cell growth at 10^-5 M after 48 hrs by SRB assay; conditions: OVCAR-8, 48 h, read-out: Activity
NCI-H322M = assay: Growth inhibition of human NCI-H322M cells after 48 hrs by SRB assay; conditions: for CC50: read-out: LC50 (the source's name); outline: as §2
OVCAR-4 = assay: Growth inhibition of human OVCAR4 cells after 48 hrs by SRB assay; conditions: OVCAR-4, 48 h; outline: as §2
SW-620 = assay: Cytotoxicity against human SW620 cells assessed as cell growth at 10^-5 M after 48 hrs by SRB assay; conditions: SW-620, 48 h, read-out: Activity
SNB-75 = assay: Cytotoxicity against human SNB75 cells assessed as cell growth at 10^-5 M after 48 hrs by SRB assay; conditions: SNB-75, 48 h, read-out: Activity
NCI-H226 = assay: Cytotoxicity against human NCI-H226 cells assessed as cell growth at 10^-8 M after 48 hrs by SRB assay; conditions: NCI-H226, 48 h, read-out: Activity
HCT-116 = assay: Cytotoxicity against human HCT116 cells assessed as cell growth at 10^-8 M after 48 hrs by SRB assay; conditions: HCT-116, 48 h, read-out: Activity; outline: as §3
SF-295 = assay: Cytotoxicity against human SF295 cells assessed as cell growth at 10^-7 M after 48 hrs by SRB assay; conditions: SF-295, 48 h, read-out: Activity
MDA-MB-435 = assay: Cytotoxicity against human MDA-MB-435 cells assessed as cell growth at 10^-5 M after 48 hrs by SRB assay; conditions: MDA-MB-435, 48 h, read-out: Activity
CAKI-1 = assay: Cytotoxicity against human Caki1 cells assessed as cell growth at 10^-8 M after 48 hrs by SRB assay; conditions: CAKI-1, 48 h, read-out: Activity; outline: as §1
HCC 2998 = assay: Cytotoxicity against human HCC2998 cells assessed as cell growth at 10^-8 M after 48 hrs by SRB assay; conditions: HCC 2998, 48 h, read-out: Activity; outline: as §3
OVCAR-3 = assay: Growth inhibition of human OVCAR3 cells after 48 hrs by SRB assay; conditions: OVCAR-3, 48 h; outline: as §2
BT-549 = assay: Growth inhibition of human BT549 cells after 48 hrs by SRB assay; conditions: BT-549, 48 h; for CC50: read-out: LC50 (the source's name)
Outline: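 Same 48 h NCI-60 five-dose SRB protocol. Adherent lines were fixed with cold TCA at 10% final; suspension lines such as CCRF-CEM were fixed with 16% final TCA. Stain was 0.4% SRB in 1% acetic acid for 10 min, solubilized in 10 mM Tris base and read at 515 nm. GI50 came from log concentration–growth curves, solving [(Ti−Tz)/(C−Tz)]×100 = 50.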

OVCAR-5 = assay: Cytotoxicity against human OVCAR5 cells assessed as cell growth at 10^-4 M after 48 hrs by SRB assay; conditions: OVCAR-5, 48 h, read-out: Activity

SMILES: COc1ccc(-c2nn3cc(-c4ccc(O)cc4O)nc3s2)cc1
- growth at 0.01 µM (CCRF-CEM): 98%
- GI50 (UO-31): 1.44 µM
- LC50 (UO-31): > 100 µM
- TGI (UO-31): 3.97 µM
- growth at 10 µM (SN12C [1]): 7%
- GI50 (M14): 3.68 µM
- LC50 (concentration killing 50% of cells) (M14): > 100 µM
- TGI (M14): 18.1 µM
- growth at 0.01 µM (SN12C [2]): 99%
- growth at 10 µM (A498): -50%
- Concentration killing 50% of cells (LC50) (KM12): > 100 µM
- GI50 (KM12): 3.61 µM
- TGI (KM12): > 100 µM
- growth at 100 µM [3]: -1%
- growth at 1 µM (EKVX): 65%
- growth at 1 µM (SNB-19): 85%
- growth at 1 µM (PC-3): 65%
- growth at 100 µM (NCI-H522): -23%
- growth at 10 µM (OVCAR-8): 7%
- GI50 (NCI-H322M): 3.23 µM
- TGI (NCI-H322M): > 100 µM
- CC50 (NCI-H322M): > 100 µM
- GI50 (OVCAR-4): 1.38 µM
- TGI (OVCAR-4): 3.39 µM
- growth at 10 µM (SW-620): 26%
- growth at 10 µM (SNB-75): -66%
- growth at 0.01 µM (NCI-H226): 94%
- growth at 0.01 µM (HCT-116): 94%
- growth at 0.1 µM (SF-295): 90%
- growth at 10 µM (MDA-MB-435): 14%
- growth at 0.01 µM (CAKI-1): 95%
- growth at 0.01 µM (HCC 2998): 98%
- GI50 (OVCAR-3): 2.54 µM
- LC50 (concentration causing 50% net cell kill) (OVCAR-3): > 100 µM
- TGI (OVCAR-3): 8.48 µM
- GI50 (BT-549): 2.36 µM
- TGI (BT-549): 28.1 µM
- CC50 (BT-549): > 100 µM
- growth at 100 µM (OVCAR-5): 2%

SMILES: COc1ccc(-c2nn3cc(-c4cccc(N)c4)nc3s2)cc1
- growth at 0.01 µM (CCRF-CEM): 96%
- GI50 (UO-31): 1.46 µM
- LC50 (UO-31): 63.3 µM
- TGI (UO-31): 10.2 µM
- growth at 10 µM (SN12C [1]): 36%
- GI50 (M14): 5.48 µM
- LC50 (concentration killing 50% of cells) (M14): 90.1 µM
- TGI (M14): 24.5 µM
- growth at 0.01 µM (SN12C [2]): 91%
- growth at 10 µM (A498): -17%
- Concentration killing 50% of cells (LC50) (KM12): > 100 µM
- GI50 (KM12): 5.34 µM
- TGI (KM12): 27.5 µM
- growth at 100 µM [3]: -10%
- growth at 1 µM (EKVX): 50%
- growth at 1 µM (SNB-19): 81%
- growth at 1 µM (PC-3): 53%
- growth at 100 µM (NCI-H522): -76%
- growth at 10 µM (OVCAR-8): 31%
- GI50 (NCI-H322M): 7.15 µM
- TGI (NCI-H322M): 87.2 µM
- CC50 (NCI-H322M): > 100 µM
- GI50 (OVCAR-4): 1.54 µM
- TGI (OVCAR-4): 15.1 µM
- CC50 (OVCAR-4; read-out: LC50 (the source's name)): > 100 µM
- growth at 10 µM (SW-620): 40%
- growth at 10 µM (SNB-75): -24%
- growth at 0.01 µM (NCI-H226): 92%
- growth at 0.01 µM (HCT-116): 99%
- growth at 0.1 µM (SF-295): 87%
- growth at 10 µM (MDA-MB-435): 11%
- growth at 0.01 µM (CAKI-1): 86%
- growth at 0.01 µM (HCC 2998): 98%
- GI50 (OVCAR-3): 3.4 µM
- LC50 (concentration causing 50% net cell kill) (OVCAR-3): 55.2 µM
- TGI (OVCAR-3): 15.9 µM
- GI50 (BT-549): 3.88 µM
- TGI (BT-549): 30.8 µM
- CC50 (BT-549): > 100 µM
- growth at 100 µM (OVCAR-5): -23%
